Measured values from ChEMBL document CHEMBL5303300, “EUbOPEN Chemogenomics Library - Multiplex” (2023).
“And” between values parts separate entries of the source, which are not always exact repeats. Equal entries are not always repeated.

Columns and labels:
Format in all cases: toxicity, cell-based
[1] = test system: HEK-293T; assay: Multiplex assay against HEK293T; settings: human, number of replicates 2
Outline: (§1)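 Values for tubulin, mitochondrial-mass and membrane-permeability phenotypes are per cents of cells with healthy nuclei. These cells were identified by CellPathfinder machine-learning gating of live cells that had been stained at seeding with Hoechst33342, BioTracker Green Microtubule Cytoskeleton Dye, MitoTracker Red and Annexin V Alexa Fluor 680 and imaged on a CQ1 microscope at 37°C and 5% CO2 after compound addition. The gating first set Hoechst high-intensity objects apart from normal cells, then split normal cells into healthy, pyknosed or fragmented nuclei, and pyknosed cells into mitotic or apoptotic.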

[2] = test system: U2OS; assay: Multiplex assay against U2OS; settings: human, number of replicates 2; outline: as §1
[3] = test system: Fibroblast; assay: Multiplex assay against human fibroblast; settings: number of replicates 2; outline: as §1
[4] = 12 h, 1 µM, compound concentration 1 uM
[5] = 12 h, 10 µM, compound concentration 10 uM
[6] = 24 h, 1 µM, compound concentration 1 uM
[7] = 24 h, 10 µM, compound concentration 10 uM
[8] = 48 h, 1 µM, compound concentration 1 uM
[9] = 48 h, 10 µM, compound concentration 10 uM

## O=C(Nc1ccc(Cl)c(-c2ccccn2)c1)c1cccc(COc2ccc(Br)cc2CNCCO)c1.O=CO
[1]; [4]
  Population Apoptotic (%): 56% and 52%
  Population Fragmented Nuclei (%): 4% and 3%
  Population Healthy Nuclei (%): 76% and 80%
  Population Hoechst High Intensity Objects (%): 8% and 10%
  Population Membrane Permeable-Phenotype (%): 6% and 5%
  Population Mitochondria Different-Phenotype (%): 37% and 35%
  Population Mitotic Cells (%): 43% and 47%
  Population Normal (%): 91% and 89%
  Population Pyknosed Nuclei (%): 18% and 15%
  Population Tubulin-Different-Phenotype (%): 92% and 94%
  Total Cell Count: 417 and 613
[1]; [5]
  Population Apoptotic (%): 85% and 73%
  Population Fragmented Nuclei (%): 0% and 7%
  Population Healthy Nuclei (%): 79% and 71%
  Population Hoechst High Intensity Objects (%): 11% and 13%
  Population Membrane Permeable-Phenotype (%): 1%
  Population Mitochondria Different-Phenotype (%): 91% and 83%
  Population Mitotic Cells (%): 14% and 26%
  Population Normal (%): 88% and 86%
  Population Pyknosed Nuclei (%): 19% and 21%
  Population Tubulin-Different-Phenotype (%): 81% and 95%
  Total Cell Count: 238 and 269
[1]; [6]
  Population Apoptotic (%): 48% and 54%
  Population Fragmented Nuclei (%): 4% and 6%
  Population Healthy Nuclei (%): 85% and 82%
  Population Hoechst High Intensity Objects (%): 6% and 10%
  Population Membrane Permeable-Phenotype (%): 6%
  Population Mitochondria Different-Phenotype (%): 29% and 19%
  Population Mitotic Cells (%): 51% and 45%
  Population Normal (%): 93% and 89%
  Population Pyknosed Nuclei (%): 9% and 11%
  Population Tubulin-Different-Phenotype (%): 88% and 86%
  Total Cell Count: 566 and 806
[1]; [7]
  Population Apoptotic (%): 82% and 80%
  Population Fragmented Nuclei (%): 4%
  Population Healthy Nuclei (%): 75% and 72%
  Population Hoechst High Intensity Objects (%): 16% and 15%
  Population Membrane Permeable-Phenotype (%): 1% and 2%
  Population Mitochondria Different-Phenotype (%): 95% and 89%
  Population Mitotic Cells (%): 17% and 19%
  Population Normal (%): 83% and 84%
  Population Pyknosed Nuclei (%): 19% and 23%
  Population Tubulin-Different-Phenotype (%): 74% and 91%
  Total Cell Count: 248 and 263
[1]; [8]
  Population Apoptotic (%): 48% and 34%
  Population Fragmented Nuclei (%): 7% and 9%
  Population Healthy Nuclei (%): 87% and 85%
  Population Hoechst High Intensity Objects (%): 8% and 10%
  Population Membrane Permeable-Phenotype (%): 9% and 8%
  Population Mitochondria Different-Phenotype (%): 8% and 5%
  Population Mitotic Cells (%): 51% and 65%
  Population Normal (%): 91% and 89%
  Population Pyknosed Nuclei (%): 4%
  Population Tubulin-Different-Phenotype (%): 61% and 66%
  Total Cell Count: 894 and 1474
[1]; [9]
  Population Apoptotic (%): 79% and 78%
  Population Fragmented Nuclei (%): 3% and 1%
  Population Healthy Nuclei (%): 71% and 68%
  Population Hoechst High Intensity Objects (%): 19% and 12%
  Population Membrane Permeable-Phenotype (%): 4% and 1%
  Population Mitochondria Different-Phenotype (%): 82% and 86%
  Population Mitotic Cells (%): 20% and 21%
  Population Normal (%): 80% and 87%
  Population Pyknosed Nuclei (%): 24% and 29%
  Population Tubulin-Different-Phenotype (%): 84% and 89%
  Total Cell Count: 339 and 305
[2]; [4]
  Population Apoptotic (%): 71% and 88%
  Population Fragmented Nuclei (%): 11% and 3%
  Population Healthy Nuclei (%): 62% and 75%
  Population Hoechst High Intensity Objects (%): 0%
  Population Membrane Permeable-Phenotype (%): 47% and 48%
  Population Mitochondria Different-Phenotype (%): 23% and 66%
  Population Mitotic Cells (%): 28% and 11%
  Population Normal (%): 100%
  Population Pyknosed Nuclei (%): 25% and 20%
  Population Tubulin-Different-Phenotype (%): 82% and 87%
[2]; [5]
  Population Apoptotic (%): 75% and 64%
  Population Healthy Nuclei (%): 44% and 72%
  Population Hoechst High Intensity Objects (%): 0%
  Population Membrane Permeable-Phenotype (%): 62% and 32%
  Population Mitochondria Different-Phenotype (%): 62% and 57%
  Population Mitotic Cells (%): 25% and 36%
  Population Normal (%): 100%
  Population Pyknosed Nuclei (%): 11% and 16%
  Population Tubulin-Different-Phenotype (%): 100% and 93%
[2]; [6]
  Population Apoptotic (%): 69% and 82%
  Population Healthy Nuclei (%): 48% and 76%
  Population Hoechst High Intensity Objects (%): 0%
  Population Membrane Permeable-Phenotype (%): 31% and 45%
  Population Mitochondria Different-Phenotype (%): 57% and 69%
  Population Mitotic Cells (%): 30% and 17%
  Population Normal (%): 100% and 99%
  Population Pyknosed Nuclei (%): 33% and 20%
  Population Tubulin-Different-Phenotype (%): 100% and 84%
[2]; [7]
  Population Apoptotic (%): 100% and 71%
  Population Healthy Nuclei (%): 51% and 63%
  Population Hoechst High Intensity Objects (%): 0%
  Population Membrane Permeable-Phenotype (%): 82% and 75%
  Population Mitochondria Different-Phenotype (%): 82% and 72%
  Population Normal (%): 100%
  Population Pyknosed Nuclei (%): 15% and 28%
  Population Tubulin-Different-Phenotype (%): 100% and 98%
[2]; [8]
  Population Apoptotic (%): 69% and 89%
  Population Healthy Nuclei (%): 52% and 66%
  Population Hoechst High Intensity Objects (%): 2% and 0%
  Population Membrane Permeable-Phenotype (%): 40% and 46%
  Population Mitochondria Different-Phenotype (%): 52% and 59%
  Population Mitotic Cells (%): 30% and 10%
  Population Normal (%): 97% and 100%
  Population Pyknosed Nuclei (%): 27% and 30%
  Population Tubulin-Different-Phenotype (%): 92% and 65%
[2]; [9]
  Population Apoptotic (%): 94% and 90%
  Population Healthy Nuclei (%): 15% and 28%
  Population Hoechst High Intensity Objects (%): 2% and 1%
  Population Membrane Permeable-Phenotype (%): 100% and 80%
  Population Mitochondria Different-Phenotype (%): 66% and 72%
  Population Mitotic Cells (%): 5% and 9%
  Population Normal (%): 97% and 98%
  Population Pyknosed Nuclei (%): 44% and 62%
  Population Tubulin-Different-Phenotype (%): 100% and 97%
[3]; [4]
  Population Apoptotic (%): 41% and 58%
  Population Fragmented Nuclei (%): 4% and 14%
  Population Healthy Nuclei (%): 72% and 56%
  Population Hoechst High Intensity Objects (%): 0% and 1%
  Population Membrane Permeable-Phenotype (%): 10% and 13%
  Population Mitochondria Different-Phenotype (%): 1% and 6%
  Population Mitotic Cells (%): 58% and 41%
  Population Normal (%): 100% and 98%
  Population Pyknosed Nuclei (%): 23% and 28%
  Population Tubulin-Different-Phenotype (%): 71% and 68%
  Total Cell Count: 208 and 161
[3]; [5]
  Population Apoptotic (%): 46% and 42%
  Population Fragmented Nuclei (%): 15% and 17%
  Population Healthy Nuclei (%): 58%
  Population Hoechst High Intensity Objects (%): 0%
  Population Membrane Permeable-Phenotype (%): 21% and 16%
  Population Mitochondria Different-Phenotype (%): 6% and 14%
  Population Mitotic Cells (%): 53% and 57%
  Population Normal (%): 100% and 99%
  Population Pyknosed Nuclei (%): 25% and 24%
  Population Tubulin-Different-Phenotype (%): 83% and 85%
  Total Cell Count: 318 and 361
[3]; [6]
  Population Apoptotic (%): 55% and 63%
  Population Fragmented Nuclei (%): 9% and 11%
  Population Healthy Nuclei (%): 69% and 58%
  Population Hoechst High Intensity Objects (%): 0%
  Population Membrane Permeable-Phenotype (%): 6% and 5%
  Population Mitochondria Different-Phenotype (%): 5% and 8%
  Population Mitotic Cells (%): 44% and 36%
  Population Normal (%): 99% and 100%
  Population Pyknosed Nuclei (%): 21% and 30%
  Population Tubulin-Different-Phenotype (%): 59% and 61%
  Total Cell Count: 224 and 146
[3]; [7]
  Population Apoptotic (%): 76% and 81%
  Population Fragmented Nuclei (%): 10% and 6%
  Population Healthy Nuclei (%): 40% and 46%
  Population Hoechst High Intensity Objects (%): 0% and 1%
  Population Mitochondria Different-Phenotype (%): 40% and 50%
  Population Mitotic Cells (%): 23% and 18%
  Population Normal (%): 99% and 98%
  Population Pyknosed Nuclei (%): 49% and 47%
  Population Tubulin-Different-Phenotype (%): 82%
  Total Cell Count: 238 and 280
[3]; [8]
  Population Apoptotic (%): 61% and 78%
  Population Fragmented Nuclei (%): 9% and 12%
  Population Healthy Nuclei (%): 72% and 64%
  Population Hoechst High Intensity Objects (%): 1%
  Population Membrane Permeable-Phenotype (%): 4% and 5%
  Population Mitochondria Different-Phenotype (%): 3% and 8%
  Population Mitotic Cells (%): 38% and 21%
  Population Normal (%): 98%
  Population Pyknosed Nuclei (%): 18% and 22%
  Population Tubulin-Different-Phenotype (%): 54% and 42%
  Total Cell Count: 215 and 165
[3]; [9]
  Population Apoptotic (%): 95%
  Population Fragmented Nuclei (%): 9% and 8%
  Population Healthy Nuclei (%): 12% and 13%
  Population Hoechst High Intensity Objects (%): 0%
  Population Membrane Permeable-Phenotype (%): 38% and 27%
  Population Mitochondria Different-Phenotype (%): 23% and 41%
  Population Mitotic Cells (%): 4%
  Population Normal (%): 99%
  Population Pyknosed Nuclei (%): 78% and 77%
  Population Tubulin-Different-Phenotype (%): 66% and 75%
  Total Cell Count: 174 and 211
